A word on the IC50: it is the concentration that inhibits the measured activity by half. Usually inhibition stands for the drop in the measured response relative to a control, in per cent. The low end stands for a response near the control, the high end for a response far below the control.

A short description of series [1]: Drug concentration in ICR mouse plasma at 10 mg/kg, po measured after 1 hr. The format is ADME, organism-based. Summed up:
(§1)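 Mice given a single 10 mg/kg dose by oral gavage, 3 mice per time point. Plasma drug levels measured at 1, 3, 6 and 24 h; mean ± SD reported.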

Series [2] is described as follows: Drug concentration in ICR mouse plasma at 10 mg/kg, po measured after 24 hrs. In kind it is ADME, organism-based. The method, boiled down: as §1
A short description of series [3]: Drug concentration in ICR mouse plasma at 10 mg/kg, po measured after 6 hrs. In kind it is ADME, organism-based. Summed up:
as §1

The subject of another series is LNCaP. The experiment in a line: Growth inhibition in human LNCaP cells incubated for 4 days by WST-8 assay relative to control. The format is functional. To be noted: time 4 day. The method, boiled down:
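LNCaP cells grown in RPMI 1640 with 10% FBS, treated for 4 days. Viability read by WST-8 assay.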
On the technique in general: Tetrazolium dyes change colour on reduction, which living cells bring about.

In a further series the test system is VCaP. The experiment in a line: Growth inhibition in human VCaP cells incubated for 4 days by WST-8 assay relative to control. The format is functional. As to conditions: time 4 day. The method, boiled down:
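VCaP prostate cancer cells (ATCC) were maintained in DMEM with Glutamax plus 10% fetal bovine serum at 37 °C, humidified 5% CO2. They were exposed to compound for 4 days, and viability was then read by WST-8 colorimetric assay following the kit instructions.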

The nature of series [4]: Drug concentration in ICR mouse plasma at 10 mg/kg, po measured after 3 hrs. In kind it is ADME, organism-based. Summed up:
as §1

Another series concerns the target T1, Androgen receptor (Homo sapiens, UniProt P10275).
T1 sequence (P10275 whole entry): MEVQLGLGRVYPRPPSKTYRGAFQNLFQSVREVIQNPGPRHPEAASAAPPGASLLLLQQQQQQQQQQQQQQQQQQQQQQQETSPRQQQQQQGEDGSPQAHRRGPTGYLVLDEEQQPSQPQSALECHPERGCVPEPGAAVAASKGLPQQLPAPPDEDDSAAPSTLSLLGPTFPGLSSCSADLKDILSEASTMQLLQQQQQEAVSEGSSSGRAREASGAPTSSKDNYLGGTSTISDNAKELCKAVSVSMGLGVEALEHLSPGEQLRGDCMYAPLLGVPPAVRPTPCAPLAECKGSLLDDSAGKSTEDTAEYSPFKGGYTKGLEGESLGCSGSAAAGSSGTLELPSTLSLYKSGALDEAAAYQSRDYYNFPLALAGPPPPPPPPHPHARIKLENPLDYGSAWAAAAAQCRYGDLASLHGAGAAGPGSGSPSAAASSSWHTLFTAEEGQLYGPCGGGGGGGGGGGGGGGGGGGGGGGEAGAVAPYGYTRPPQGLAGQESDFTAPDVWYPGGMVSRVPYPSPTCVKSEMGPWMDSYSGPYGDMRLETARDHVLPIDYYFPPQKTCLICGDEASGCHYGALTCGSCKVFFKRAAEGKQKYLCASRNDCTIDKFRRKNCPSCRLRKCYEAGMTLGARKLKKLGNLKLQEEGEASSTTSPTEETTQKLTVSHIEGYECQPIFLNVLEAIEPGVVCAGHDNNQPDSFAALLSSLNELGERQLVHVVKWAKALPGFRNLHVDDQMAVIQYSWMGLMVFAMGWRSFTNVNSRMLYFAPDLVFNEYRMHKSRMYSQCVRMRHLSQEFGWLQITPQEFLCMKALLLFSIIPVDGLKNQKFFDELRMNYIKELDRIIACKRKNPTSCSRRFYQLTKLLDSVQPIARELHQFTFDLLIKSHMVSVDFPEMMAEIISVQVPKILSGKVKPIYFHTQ
Briefly: Displacement of Fluormone AL Green from androgen receptor LBD (unknown origin) incubated for 4 hrs by fluorescence polarization assay.

For series [5], the target named is T2, Androgen receptor (Homo sapiens) (UniProt P10275).
T2 sequence (whole entry): T1 sequence (P10275 whole entry)
Briefly: Induction of androgen receptor degradation in human VCaP cells at 0.01 uM after 24 hrs by Western blotting analysis relative to control. In kind it is cell-based. The method, boiled down:
(§2)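 VCaP cells treated for 24 h at 10, 100 or 1000 nM. AR protein measured by Western blotting.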
On the technique in general: A western blot detects proteins with antibodies after separation by electrophoresis.

Series [6] addresses T2, Androgen receptor (Homo sapiens). Briefly: Induction of androgen receptor degradation in human VCaP cells at 1 uM after 24 hrs by Western blotting analysis relative to control. In kind it is cell-based. The method, boiled down:
as §2

Series [7] shares this target. Briefly: Induction of androgen receptor degradation in human VCaP cells at 0.1 uM after 24 hrs by Western blotting analysis relative to control. The format is cell-based. The method, boiled down:
as §2

Series [8] shares this target. Briefly: Displacement of Fluormone AL Green from androgen receptor LBD (unknown origin) at 1 uM incubated for 4 hrs by fluorescence polarization assay relative to control. (In general: In fluorescence polarisation assays a small probe gives low polarisation when free and higher when bound to something large.)

In series [1], `N#Cc1ccc(O[C@H]2CC[C@H](NC(=O)c3ccc(N4CCC(CN5CCN(c6cc7c(cc6F)C(=O)N(C6CCC(=O)NC6=O)C7=O)CC5)CC4)nn3)CC2)cc1Cl` (some centres undefined) [BAVDEGALUTAMIDE] had a concentration at 1 h of 55 ng/mL. This compound also registered a concentration at 24 h in series [2] of 70 ng/mL. Further, the concentration at 6 h in [3] was 110 ng/mL. The Imax with LNCaP stood at 90%; with VCaP, 88%. The same compound came in with a concentration at 3 h in [4] of 124 ng/mL.

Regarding `N#Cc1ccc(N2CCC3(CCN(C(=O)c4ccccc4)CC3)C2)cc1Cl`, the IC50 on Androgen receptor was found to be 1700 nM.

On to `CN1CCN(C(=O)c2ccc(N3CCC4(CC3)CCN(c3ccc(C#N)c(Cl)c3)C4)cc2)CC1`, for which the IC50 at Androgen receptor is 78 nM. This IC50 is about 22-fold lower than that of the compound before.

Turning to `C[C@H]1CC2(CCN(c3ccc(C(=O)N4CCN(C5CN(c6ccc7c(c6)C(=O)N(C6CCC(=O)NC6=O)C7=O)C5)CC4)cc3)CC2)CN1c1ccc(C#N)c(F)c1` (some centres undefined), the Activity in [5] is more than 90%; in series [6], more than 95%; in series [7], more than 95%. In addition, the concentration at 1 h in series [1] amounted to 134 ng/mL. In series [3], this compound yielded a concentration at 6 h of 91 ng/mL. This compound also came in with a concentration at 3 h in series [4] of 146 ng/mL.

In the case of `CN1CCN(c2ccc(C(=O)N3CCC4(CC3)CCN(c3ccc(C#N)c(Cl)c3)C4)cc2)CC1`, the IC50 at Androgen receptor turned out to be 800 nM.

With `C[C@H]1CC2(CCN(c3ccc(C(=O)N4CCN(C5CN(c6ccc7c(c6)C(=O)N(C6CCC(=O)NC6=O)C7=O)C5)CC4)cc3)CC2)CN1c1ccc(C#N)c(C(F)(F)F)c1` (some centres undefined), the Activity in series [5] was more than 90%; in [6], more than 95%; in series [7], more than 95%. Moreover, the concentration at 1 h in [1] amounted to 31 ng/mL. Also, in [3], the concentration at 6 h was 29 ng/mL. This compound also yielded a concentration at 3 h in series [4] of 56 ng/mL.

With `C[C@H]1CC2(CCN(c3ccc(C(=O)N4CCN(C5CN(c6ccc7c(c6)C(=O)N(C6CCC(=O)NC6=O)C7=O)C5)CC4)cc3)CC2)CN1c1cnc(C#N)c(C(F)(F)F)c1` (some centres undefined), the Activity in series [5] is more than 90%; in [6], more than 95%; in series [7], more than 95%. The concentration at 1 h in series [1] was determined as 571 ng/mL. For the same compound, in series [3], the concentration at 6 h stood at 451 ng/mL. For the same compound, the concentration at 3 h in [4] worked out at 678 ng/mL.

In series [8], `N#Cc1ccc(N2CCC3(CCN(c4ccccc4)CC3)C2)cc1Cl` yielded an inhibition of 30%. The IC50 on Androgen receptor was more than 1000 nM.

These data come from ChEMBL document CHEMBL5331127, “Discovery of ARD-2051 as a Potent and Orally Efficacious Proteolysis Targeting Chimera (PROTAC) Degrader of Androgen Receptor for the Treatment of Advanced Prostate Cancer” (J Med Chem, 2023).
